Results reported in ChEMBL document CHEMBL4364258, “Discovery of novel benzofuran-based compounds with neuroprotective and immunomodulatory properties for Alzheimer's disease treatment” (Eur J Med Chem, 2019).
Activity calls are given as the source filed them. No cut-off for these calls is given here.

Tests used:
[1] = molecular target: T1, Cannabinoid receptor 2 (Homo sapiens, UniProt P34972); test: Displacement of 3[H]-CP55940 from human recombinant CB2 receptor expressed in HEK293 cell membranes measured after 90 mins by Cheng-Prusoff equation analysis
[2] = molecular target: T2, Cholinesterase (Homo sapiens, UniProt P06276); test: Inhibition of human recombinant BuChE at 25 uM using butyrylthiocholine iodide as substrate preincubated for 20 mins followed by substrate addition by Ellman's spectrophotometric method relative to control
[3] = molecular target: T1, Cannabinoid receptor 2; test: Displacement of 3[H]-CP55940 from human recombinant CB2 receptor expressed in HEK293 cell membranes measured after 90 mins
[4] = molecular target: T3, Cannabinoid receptor 1 (Homo sapiens, UniProt P21554); test: Displacement of 3[H]-CP55940 from human recombinant CB1 receptor expressed in HEK293 cell membranes measured after 90 mins
[5] = molecular target: T2, Cholinesterase; test: Inhibition of human recombinant BuChE using butyrylthiocholine iodide as substrate preincubated for 20 mins followed by substrate addition by Ellman's spectrophotometric method
[6] = molecular target: T3, Cannabinoid receptor 1; test: Displacement of 3[H]-CP55940 from human recombinant CB1 receptor expressed in HEK293 cell membranes measured after 90 mins by Cheng-Prusoff equation analysis
[7] = species: Homo sapiens; test: Selectivity index, ratio of Ki for displacement of 3[H]-CP55940 from human recombinant CB1 receptor expressed in HEK293 cell membranes to Ki for displacement of 3[H]-CP55940 from human recombinant CB2 receptor expressed in HEK293 cell membranes
[8] = tested on: SH-SY5Y; test: Neuroprotection against amyloid beta (1 to 42) induced toxicity in human SH-SY5Y cells after 4 hrs by MTT assay; assay type: functional, cell-based
In short: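 SH-SY5Y cells seeded 3×10^4/well, 24 h, then treated 4 h with Aβ1-42 oligomers (10 µM) plus compound at 0.625–5.0 µM. Read by MTT formazan exocytosis assay: MTT 0.5 mg/mL in HBSS 1 h at 37 °C, intracellular formazan dissolved in 1% Tween 20, absorbance 570 nm (reference 690 nm). At least three independent experiments.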

[9] = tested on: N9; test: Immunomodulatory activity in LPS-induced mouse N9 cells assessed as reduction in TREM2 expression at 5 uM after 24 hrs by Western blotting analysis relative to control; assay type: functional, cell-based
In short: (§1)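 N9 microglia on poly-L-lysine in DMEM high glucose with 10% FBS, plated 2.5×10^5 cells/35 mm dish. Activated with LPS 100 ng/mL together with 0, 5 or 10 µM compound in serum-free DMEM for 24 h. Lysates run on 12.5% SDS-PAGE and immunoblotted for iNOS or TREM2, with GAPDH as loading control, ECL detection. Densitometry given as % of LPS alone, three experiments.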

[10] = tested on: N9; test: Immunomodulatory activity in LPS-induced mouse N9 cells assessed as reduction in iNOS expression at 5 uM after 24 hrs by Western blotting analysis relative to control; assay type: functional; details: N9, 24 h; in short: as §1
[11] = tested on: SH-SY5Y; test: Cytotoxicity against human SH-SY5Y cells assessed as effect on cell viability up to 5 uM after 24 hrs by MTT assay; assay type: cell-based
In short: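 SH-SY5Y cells grown in DMEM with 10% FBS, 2 mM L-glutamine and penicillin/streptomycin, seeded 2×10^4 cells/well, 24 h, then exposed 24 h to 1.25–40 µM. Viability read as MTT reduction: MTT 0.5 mg/mL in HBSS 2 h at 37 °C, formazan dissolved in isopropanol, absorbance 570 nm (reference 690 nm).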

[12] = molecular target: T1, Cannabinoid receptor 2; test: Inverse agonist activity at recombinant human CB2R expressed in CHOK1 cells assessed as increase in NKH477-stimulated intracellular cAMP levels after 30 mins by chemiluminescent based cAMP Hunter assay; assay type: functional, cell-based
In short: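 CHO-K1 cells stably expressing human CB2R, 30,000 cells/well, held overnight. Compound dose-response with NKH-477 (forskolin analogue, 25 µM) for 30 min at 37 °C. cAMP measured by enzyme-fragment-complementation chemiluminescence. Normalized with NKH-477 alone = 100%. Three independent experiments in triplicate, mean ± SEM.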

[13] = molecular target: T1, Cannabinoid receptor 2; test: Potency index, ratio of SR144528 Ki to compound Ki for displacement of 3[H]-CP55940 from human recombinant CB2
[14] = molecular target: T1, Cannabinoid receptor 2; test: Inverse agonist activity at recombinant human CB2R expressed in CHOK1 cells assessed as increase in NKH477-stimulated intracellular cAMP levels preincubated for 15 mins followed by CB2 agonist JWH-133 addition and measured after 30 mins by chemiluminescent based cAMP Hunter assay; assay type: functional, cell-based
[15] = molecular target: T2, Cholinesterase; test: Potency index, ratio of galanthamine IC50 to compound IC50 for inhibition of human recombinant BuChE
[16] = tested on: N9; test: Downregulation of total GAPDH in LPS-induced mouse N9 cells at 5 uM after 24 hrs by Western blotting analysis; assay type: ADME, cell-based; details: n9, 24 h; in short: as §1

T1 sequence (P34972 whole entry): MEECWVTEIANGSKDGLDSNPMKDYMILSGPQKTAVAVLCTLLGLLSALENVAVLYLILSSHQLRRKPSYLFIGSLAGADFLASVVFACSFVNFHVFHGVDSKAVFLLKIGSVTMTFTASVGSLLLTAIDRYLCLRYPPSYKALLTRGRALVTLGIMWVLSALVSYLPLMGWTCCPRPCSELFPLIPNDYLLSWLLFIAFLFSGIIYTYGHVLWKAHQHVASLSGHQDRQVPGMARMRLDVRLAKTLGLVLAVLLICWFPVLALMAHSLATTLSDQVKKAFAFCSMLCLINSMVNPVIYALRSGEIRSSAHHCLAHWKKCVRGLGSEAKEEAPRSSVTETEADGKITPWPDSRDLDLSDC
T2 sequence (P06276 whole entry): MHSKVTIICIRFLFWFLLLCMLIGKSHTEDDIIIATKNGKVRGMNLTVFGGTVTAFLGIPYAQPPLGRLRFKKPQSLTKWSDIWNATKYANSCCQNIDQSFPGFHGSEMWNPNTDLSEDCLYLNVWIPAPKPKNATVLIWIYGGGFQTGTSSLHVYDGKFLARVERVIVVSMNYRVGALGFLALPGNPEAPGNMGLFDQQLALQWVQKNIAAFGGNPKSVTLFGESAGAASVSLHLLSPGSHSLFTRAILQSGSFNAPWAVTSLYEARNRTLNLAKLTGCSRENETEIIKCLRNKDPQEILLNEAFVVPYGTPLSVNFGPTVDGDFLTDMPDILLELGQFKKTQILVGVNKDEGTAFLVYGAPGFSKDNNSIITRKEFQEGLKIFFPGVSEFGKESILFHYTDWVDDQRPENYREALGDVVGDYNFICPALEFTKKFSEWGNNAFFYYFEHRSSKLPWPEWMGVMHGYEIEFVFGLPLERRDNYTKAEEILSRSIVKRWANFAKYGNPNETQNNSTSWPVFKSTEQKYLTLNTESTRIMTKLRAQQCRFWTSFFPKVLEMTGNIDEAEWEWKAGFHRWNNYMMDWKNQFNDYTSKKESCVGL
T3 sequence (P21554 whole entry): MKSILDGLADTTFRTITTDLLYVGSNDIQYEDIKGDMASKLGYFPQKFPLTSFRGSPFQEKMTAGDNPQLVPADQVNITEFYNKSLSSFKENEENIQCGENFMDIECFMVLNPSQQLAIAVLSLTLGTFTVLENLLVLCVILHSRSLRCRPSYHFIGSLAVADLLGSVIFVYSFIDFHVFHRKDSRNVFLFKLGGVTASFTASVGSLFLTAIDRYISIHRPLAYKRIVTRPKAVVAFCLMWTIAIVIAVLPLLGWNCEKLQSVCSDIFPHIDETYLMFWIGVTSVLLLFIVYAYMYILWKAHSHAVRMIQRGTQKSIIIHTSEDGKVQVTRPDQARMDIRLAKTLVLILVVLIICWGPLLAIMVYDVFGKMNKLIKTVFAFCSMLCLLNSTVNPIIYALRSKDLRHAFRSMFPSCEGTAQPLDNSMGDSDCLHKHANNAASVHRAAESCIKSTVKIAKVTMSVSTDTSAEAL

Structure (SMILES): COc1ccc(-c2oc3ccccc3c2C(=O)c2ccc(N(Cc3cc(F)cc(F)c3)Cc3cc(F)cc(F)c3)cc2)cc1
- Ki [1]: > 10 µM
- inhibition [2]: 67%
- IC50 [3]: > 10 µM
- IC50 [4]: > 10 µM
- IC50 [5]: 11.7 µM
- Ki [6]: > 10 µM

Structure (SMILES): COc1ccc(-c2oc3ccccc3c2C(=O)c2ccc(OCCN(C)Cc3ccccc3)cc2)cc1
- Ki [1]: 0.69 µM
- inhibition [2]: 65%
- Ratio Ki [7]: 0.6
- IC50 [3]: 2.63 µM
- IC50 [4]: 1.52 µM
- IC50 [5]: 14 µM
- Ki [6]: 0.43 µM

Structure (SMILES): COc1ccc(-c2oc3ccccc3c2C(=O)c2ccc(NCC3CC3)cc2)cc1
- Ki [1]: 0.11 µM
- inhibition [2]: 22.4%
- Ratio Ki [7]: 4.3
- IC50 [3]: 0.41 µM
- IC50 [4]: 1.67 µM
- Ki [6]: 0.47 µM

Structure (SMILES): COc1ccc(-c2oc3ccccc3c2C(=O)c2ccc(NCc3ccccn3)cc2)cc1
- Ki [1]: 1.34 µM
- inhibition [2]: 15.3%
- Ratio Ki [7]: > 7.5
- IC50 [3]: 5.09 µM
- IC50 [4]: > 10 µM
- Ki [6]: > 10 µM

Structure (SMILES): CCCCCNc1ccc(C(=O)c2c(-c3ccc(OC)cc3)oc3ccccc23)cc1
- Ki [1]: 0.07 µM
- inhibition [2]: 72.2%
- Ratio Ki [7]: 1.1
- IC50 [3]: 0.26 µM
- IC50 [4]: 0.3 µM
- IC50 [5]: 3.9 µM
- Ki [6]: 0.08 µM

Structure (SMILES): COc1ccc(-c2oc3ccccc3c2C(=O)c2ccc(NCc3ccc(F)cc3)cc2)cc1
- Ki [1]: 0.02 µM
- Activity [8]: Dose-dependent effect
- inhibition [2]: 60.8%
- Activity [9]: inactive
- Ratio Ki [7]: 39
- IC50 [3]: 0.07 µM
- inhibition at 5 µM [10]: 83%
- IC50 [4]: 3.21 µM
- Activity [11]: Non-Toxic
- Ki [6]: 0.78 µM

Structure (SMILES): COc1ccc(-c2oc3ccccc3c2C(=O)c2ccc(-n3cc(COc4cccc(F)c4)nn3)cc2)cc1
- Ki [1]: > 10 µM
- inhibition [2]: < 10%
- IC50 [3]: > 10 µM
- IC50 [4]: > 10 µM
- Ki [6]: > 10 µM

Structure (SMILES): COc1ccc(-c2oc3ccccc3c2C(=O)c2ccc(OCCCCN(C)Cc3ccccc3)cc2)cc1
- Ki [1]: > 10 µM
- inhibition [2]: 35.2%
- IC50 [3]: > 10 µM
- IC50 [4]: 3.52 µM
- IC50 [5]: 219 µM
- Ki [6]: 0.86 µM

Structure (SMILES): COc1ccc(-c2oc3ccccc3c2C(=O)c2ccc(NCc3ccccc3)cc2)cc1
- Ki [1]: 0.17 µM
- inhibition [2]: < 10%
- Ratio Ki [7]: > 59
- IC50 [3]: 0.66 µM
- IC50 [4]: > 10 µM
- Ki [6]: > 10 µM

Structure (SMILES): COc1ccc(-c2oc3ccccc3c2C(=O)c2ccc(N(Cc3ccccc3)Cc3ccccc3)cc2)cc1
- Ki [1]: 0.92 µM
- inhibition [2]: 30.9%
- Ratio Ki [7]: > 11
- IC50 [3]: 3.64 µM
- IC50 [4]: > 10 µM
- Ki [6]: > 10 µM

Structure (SMILES): COc1ccc(CNc2ccc(C(=O)c3c(-c4ccc(OC)cc4)oc4ccccc34)cc2)cc1
- Ki [1]: 1.02 µM
- inhibition [2]: < 10%
- Ratio Ki [7]: > 10
- IC50 [3]: 3.86 µM
- IC50 [4]: > 10 µM
- Ki [6]: > 10 µM

Structure (SMILES): COc1ccc(-c2oc3ccccc3c2C(=O)c2ccc(N(C)Cc3ccc(F)cc3)cc2)cc1
- Ki [1]: 0.0027 µM
- Activity [12]: Active
- Ratio Ki [13]: 600
- inhibition [2]: < 10%
- Activity [9]: inactive
- Ratio Ki [7]: 7.4
- IC50 [3]: 0.01 µM
- inhibition at 5 µM [10]: 60%
- IC50 [4]: 0.08 µM
- Activity [11]: Non-Toxic
- Activity [14]: Dose-dependent effect
- Ki [6]: 0.02 µM

Structure (SMILES): CCCCCCCNc1ccc(C(=O)c2c(-c3ccc(OC)cc3)oc3ccccc23)cc1
- Ki [1]: 0.41 µM
- inhibition [2]: 30.2%
- Ratio Ki [7]: 4
- IC50 [3]: 1.54 µM
- IC50 [4]: 5.84 µM
- Ki [6]: 1.66 µM

Structure (SMILES): COc1ccc(-c2oc3ccccc3c2C(=O)c2ccc(NCc3ccc(C#N)cc3)cc2)cc1
- Ki [1]: 0.02 µM
- inhibition [2]: < 10%
- Ratio Ki [7]: 130
- IC50 [3]: 0.09 µM
- IC50 [4]: 9.12 µM
- Ki [6]: 2.6 µM

Structure (SMILES): COc1ccc(-c2oc3ccccc3c2C(=O)c2ccc(OCCCN(C)Cc3ccccc3)cc2)cc1
- Ki [1]: 0.12 µM
- inhibition [2]: 35%
- Ratio Ki [7]: 4.2
- IC50 [3]: 0.44 µM
- IC50 [4]: 2.06 µM
- IC50 [5]: 135 µM
- Ki [6]: 0.5 µM

Structure (SMILES): COc1ccc(-c2oc3ccccc3c2C(=O)c2ccc(NCc3cc(F)cc(F)c3)cc2)cc1
- Ki [1]: 0.3 µM
- inhibition [2]: < 10%
- Ratio Ki [7]: > 33
- IC50 [3]: 1.15 µM
- IC50 [4]: > 10 µM
- Ki [6]: > 10 µM

Structure (SMILES): COc1ccc(-c2oc3ccccc3c2C(=O)c2ccc(OCCCCCN(C)Cc3ccccc3)cc2)cc1
- Ki [1]: > 10 µM
- inhibition [2]: > 90%
- IC50 [3]: > 10 µM
- Ratio IC50 [15]: 19
- IC50 [4]: 7.2 µM
- IC50 [5]: 1.09 µM
- Ki [6]: 1.76 µM

Structure (SMILES): COc1ccc(-c2oc3ccccc3c2C(=O)c2ccc(N(Cc3ccc(F)cc3)Cc3ccc(F)cc3)cc2)cc1
- Ki [1]: 0.43 µM
- inhibition [2]: 75%
- Ratio Ki [7]: > 23
- IC50 [3]: 1.65 µM
- IC50 [4]: > 10 µM
- IC50 [5]: 6.03 µM
- Ki [6]: > 10 µM

Structure (SMILES): CN(CCCCCCCOc1ccc(-c2oc3ccccc3c2C(=O)c2ccccc2)cc1)Cc1ccccc1
- Activity [16]: Toxic
